High-throughput results from PubChem BioAssay.
Beta cell apopt: beta cell apoptosis inhibition; INS-1E cytokine-induced death, ATP luminescence, 48 h; percent of positive-control rescue, neutral wells zero; protection from apoptosis, % (test concentration not listed); hit rate 0.8% among 300,000; AID 435005;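 active = Every replicate reaches about 75%, or at least half do and their mean reaches it too, limit read from the data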;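 note: 0% = cytokine-treated negative control wells and 100% = positive control rescue; higher means more ATP so stronger rescue from cytokine killing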
CSC inhib: blocks cancer stem cells. cancer stem cell-like cells viability, luminescence. inhibition, % at 7.5 µM. hit rate 1.1% among 300,000. AID 2717; in the data active = inhibition above about 75%; tested in HMLE shEcad cells
NR3A LBD binder: modulators (binders) of human NR3A ligand-binding domain | hit rate 2.5% among 340,000 | AID 1259313 | NR3A LBD differential scanning fluorimetry, Tm shift; 0% = protein alone, 100% = glycine-bound protein | Tm shift relative to glycine control, % at 25 µM;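 active = melting temperature shift of at least 10% of the positive control shift, at one fixed dose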
CHOP inhibitor: CHOP inhibition in unfolded protein response; hit rate 3.8% among 220,000; CHO-K1 CHOP-promoter luciferase, tunicamycin-induced, 15-18 h; inhibition, % at 10 µM;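 active = compounds that reduced the stress-induced luciferase reporter signal by more than about 70% of percent inhibition, limit read from the data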;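 note: 0% = tunicamycin plus vehicle and 100% = wells without tunicamycin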
PREPL inh: inhibits the human prolyl oligopeptidase-like enzyme; Q4J6C6; recombinant PREPL, fluorescence polarization activity-based probe; inhibition, % at 5.96 µM; hit rate 0.68% among 320,000; in the data active = inhibition above about 43%;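 note: 0% = enzyme with DMSO and 100% = wells lacking enzyme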
Target sequence (Q4J6C6 whole entry, looked up): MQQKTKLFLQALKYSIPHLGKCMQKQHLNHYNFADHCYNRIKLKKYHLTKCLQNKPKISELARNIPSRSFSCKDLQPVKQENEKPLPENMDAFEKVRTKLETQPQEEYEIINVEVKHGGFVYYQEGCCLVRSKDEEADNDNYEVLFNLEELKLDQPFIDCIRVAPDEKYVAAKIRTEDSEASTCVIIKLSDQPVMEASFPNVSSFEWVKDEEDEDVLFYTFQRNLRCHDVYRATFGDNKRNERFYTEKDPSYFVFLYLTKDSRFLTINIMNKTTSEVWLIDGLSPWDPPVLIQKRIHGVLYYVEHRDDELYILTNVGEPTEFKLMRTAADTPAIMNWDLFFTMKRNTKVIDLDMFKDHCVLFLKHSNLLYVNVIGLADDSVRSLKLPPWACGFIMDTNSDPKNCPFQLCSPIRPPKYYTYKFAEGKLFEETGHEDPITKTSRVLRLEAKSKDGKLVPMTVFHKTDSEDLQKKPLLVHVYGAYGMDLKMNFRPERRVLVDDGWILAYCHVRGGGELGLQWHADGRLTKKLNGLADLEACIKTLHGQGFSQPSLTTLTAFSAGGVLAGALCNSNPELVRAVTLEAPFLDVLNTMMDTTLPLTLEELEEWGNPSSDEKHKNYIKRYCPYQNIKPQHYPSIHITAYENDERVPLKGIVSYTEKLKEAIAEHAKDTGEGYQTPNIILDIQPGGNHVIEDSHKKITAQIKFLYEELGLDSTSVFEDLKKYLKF
T cruzi repl: T. cruzi replication inhibition; T. cruzi beta-gal in NIH3T3, luminescence, 90 h; inhibition, % (test concentration not listed); hit rate 1.4% among 300,000; AID 1885;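 active = mean inhibition across valid replicates above about 55%, limit read from the data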;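 note: signal also drops with host cell toxicity which is not excluded here; 0% = plate median of DMSO wells and 100% = zero luminescence signal; higher percent means less beta-gal luminescence so fewer parasites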
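compound dosing = single 50 nL compound addition per well in DMSO | material = NIH/3T3 host cells with β-galactosidase reporter T. cruzi | input = 5,000 host fibroblasts per well | timing = ≥90 h infection period, 3 h prior cell attachment | read-out basis = percent inhibition of parasite-derived β-gal signal | detection = GalScreen β-gal luminescence, detergent lysis, 60 min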
An asterisk follows results filed as active; / = no result shown. Rows were chosen to be rich in hits. Some 6.7% of all compounds tested hit in one or more screens of this group.

SMILES | Beta cell apopt | CSC inhib | NR3A LBD binder | CHOP inhibitor | PREPL inh | T cruzi repl
CCNC(=S)N(Cc1ccccc1)Cc1nc2ccccc2c(=O)[nH]1 | -6 | -2 | 10* | 2 | -7 | 3
O=C(N/N=C/c1ccc(Cl)cc1)c1cc(-c2cccnc2)nc2ccccc12 | 20 | 44 | -5 | 84* | 20 | -30
COc1cc(CNc2ccc(O)cc2)cc(Br)c1OCc1ccccc1F | 5 | -8 | 3 | 87* | 7 | 2
Cc1ccc(OCC(=O)Nc2ccncc2)c(C)c1 | -8 | 0 | -2 | / | -9 | -4
CCOc1c(OC(C)=O)ccc(/C=C2\N=C(SCC)SC2=O)c1[N+](=O)[O-] | -4 | -13 | 14* | 10 | 5 | -22
COc1cccc(/C=N/Nc2ncnc3scc(-c4ccccc4)c23)c1O | 103* | 111* | -7 | 75* | 29 | 52
COc1cc(OC)cc(C(=O)OC/C(O)=C(\C#N)c2nc3ccccc3[nH]2)c1 | 101* | 37 | -6 | 13 | -6 | -14
CN(Cc1c(C(=O)N/N=C/c2ccccc2F)nnn1-c1nonc1N)c1ccccc1 | -11 | -3 | 12* | / | -12 | 3
O=C(Cn1c(=O)n(Cc2ccco2)c(=O)c2c3c(sc21)CCCCC3)c1ccccc1 | -6 | 12 | 0 | 3 | 17 | -2
O=C(Nc1nccs1)c1cn(-c2ccccc2)nc1-c1ccccc1 | 10 | -3 | -3 | 71* | -8 | 3
CC(C)(C)CC(C)(C)c1ccc(OCCOCC[N+](C)(C)Cc2ccccc2)cc1 | 100* | 118* | -5 | / | 25 | /
CCC(C)(C)NC(=O)CN(Cc1ccco1)C(=O)CCC(=O)Nc1nccs1 | -1 | 0 | -2 | / | -1 | 10
COc1ccc(-c2nn(CCC(=O)O)cc2/C=C2\SC(N)=NC2=O)cc1OC | -1 | -2 | 1 | 6 | 7 | -21
C=CCn1c(CSc2ccccc2[N+](=O)[O-])n[nH]c1=S | -6 | -17 | / | / | 8 | -13
COc1ccc(C(=O)Nc2ccc3[nH]ncc3c2)cc1 | 0 | -8 | 12* | / | 9 | 6
CCCCOc1ccc(C(=O)N2CCNC(=O)C2)cc1 | -8 | / | 3 | / | 0 | -2
O=Nc1c2cc(-c3ccccc3)[nH]nc-2c2ccccc12 | / | / | 3 | 92* | / | -4
CCCCCCSc1ccc([C@H]2N[C@@](C)(C(=O)OC)[C@H]3C(=O)N(CC)C(=O)[C@@H]23)cc1 | 33 | 78* | -4 | / | -5 | 17
Clc1ccc(OCCn2cnc(Cl)c2Cl)cc1 | 0 | -15 | -1 | -1 | -29 | 12
CC(C)c1ccc(OCC(=O)NCc2ccccc2)cc1 | -3 | 1 | -2 | / | 9 | 5
COc1ccc(CNc2ccc(N3CCN(C(C)=O)CC3)cc2)cc1OC | / | / | -1 | / | / | /
O=C(Nc1cccc(Br)c1)c1ccc(CSc2ccccc2)cc1 | 3 | -13 | 30* | -26 | -10 | -9
Cc1cc(C(=O)Nc2cccc(O)c2)c(C)o1 | -12 | 4 | 17* | 0 | 5 | -17
c1ccc2c(c1)N1CCCN=C1N2CCN1CCCCC1 | -2 | -8 | 1 | -4 | 6 | -23
C(=C\c1ccccc1)/CN1CCN(Cc2ccc3c(c2)OCCO3)CC1 | / | / | / | 24 | / | 64*
SMILES | Beta cell apopt | CSC inhib | NR3A LBD binder | CHOP inhibitor | PREPL inh | T cruzi repl
COc1ccc(CNc2nc(NC(C)=O)nn2-c2ccccc2)cc1 | -1 | -9 | -1 | / | 0 | -14
CC(=O)Nc1ccc(C(=O)NCCc2ccccc2)cc1 | -7 | -12 | 16* | 10 | 7 | -7
CC(Sc1ccccc1)C(=O)NN=C1CCN(C)CC1 (centres undefined) | -1 | -3 | -1 | -21 | -20 | -6
COCCCn1nnnc1SCC(=O)Nc1nc2ccccc2s1 | -5 | / | -3 | / | -7 | 4
O=c1c(-c2ccccc2)c(-c2ccccc2)oc2cc(O)cc(O)c12 | 1 | 14 | 20* | / | 8 | 0
CC(C)C(=O)Nc1ccc(NC(=O)c2cccc3c(Br)cccc23)cc1 | -2 | -5 | -8 | / | / | -8
Cc1noc(C)c1COC(=O)CCc1nc2ccccc2c(=O)[nH]1 | 2 | -6 | 21* | -12 | -2 | -7
Nc1cc2c(cc1Cl)-c1ccccc1C2=NO | / | / | 34* | / | / | /
CC1=CC(C)(C)NC(=S)N1c1cccc(Cl)c1 | / | / | -1 | / | / | /
COc1ccc(-c2sc3cc(OC)c(OC)cc3c2-c2ccc(O)cc2)cc1 | 8 | 137* | 3 | / | 17 | /
CCOC(=O)c1c(NC(=O)Cn2nc(C(F)F)cc2C(F)F)sc(C)c1C | 2 | 1 | 0 | -5 | 3 | 32
C=C(C1=CCN(S(=O)(=O)C(C)(C)C)[C@@H]1CCO)c1ccccc1 | / | / | 1 | / | / | /
C/C(=N\NC(=O)c1c[nH]c2ccccc12)c1ccc(C)s1 | 6 | -35 | 15* | / | 3 | 28
C=CCn1ccc(O)c(Cc2ccc(Cl)cc2)c1=O | 1 | -3 | 3 | / | 2 | -5
COCc1cc(C)nc(NC2CC(C)(C)NC(C)(C)C2)c1C#N | -5 | 9 | 1 | / | -9 | -9
N#CC1=C(N)Oc2n[nH]c(-c3cccs3)c2C1C1C=CCCC1 (centres undefined) | 2 | -3 | -24 | 96* | -9 | 1
CCOC(=O)C(c1ccccc1)C(Nc1ccc(F)cc1)c1ccccn1 (centres undefined) | 6 | 14 | -1 | 4 | 9 | -19
Cc1nc(NCCc2ccccc2)c2oc3ccccc3c2n1 | 19 | -7 | -1 | 76* | 5 | -14
COC(=O)Cc1[nH]n(-c2ccccc2)c(=O)c1C(C)=Nc1ccccc1 | -5 | 3 | -2 | -32 | -1 | 17
CCc1cc2c(=O)n(C(C)C(=O)OC3CCCCC3)cnc2s1 (centres undefined) | 0 | 1 | 0 | 72* | 12 | 23
CN(CC1CCCN(CCc2cccc(C(F)(F)F)c2)C1)C(=O)c1ccco1 (centres undefined) | -2 | 8 | -3 | / | 11 | 60*
COc1ccccc1Nc1nc(N)nc(CSC(=S)N2CCN(c3ccccc3)CC2)n1 | 4 | -4 | -2 | 51 | 32 | 63*
CC(=O)NC(c1ccc2ccccc2c1)c1ccc2cccnc2c1O (centres undefined) | / | 102* | -5 | / | -55 | 61*
N#Cc1ccc(CSC2=NCCN2)cc1 | 1 | -12 | 0 | -4 | 2 | 21
O=C(Nc1ccc(N2CCOCC2)c(Cl)c1)c1ccc(F)cc1 | -1 | -1 | -1 | / | -3 | -11
